# CFTR F508del cor: correctors of CFTR F508del function in bronchial epithelial cells | CFBE cells, YFP halide quenching; stimulated with forskolin plus potentiator P3; % fluorescence drop versus neutral controls | activity (quench increase), % at 7.58 µM | 0.36% of 350,000 active;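 active = mean added fluorescence quench of at least 8% versus neutral control, with both replicates also reaching 8%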;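 also: cells transiently co-express mutant CFTR-F508del with the halide-sensitive YFP; corrector assay measuring rescue of mutant channel to the surface after 24 h compound exposure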
# SMARCA2 act: increases SMARCA2 function in MMTV reporter cells | MG213 cells, MMTV-luciferase reporter, dexamethasone, overnight | activation, % at 9.1 µM | 1% of 370,000 active; in the data active = activation above about 7.8%;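 also: 0% = vehicle wells and 100% = reference activator wells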
# MC4R antag cAMP: human MC4R antagonism in cAMP assay; P32245; MC4R-expressing cells, MTII-stimulated cAMP, LANCE TR-FRET; inhibition, % at 6.5 µM; 0.48% of 360,000 active;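 active = inhibition above its plate's cutoff, the mean of tested wells on that plate plus 3 SD, cut at about 29% in these data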;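 also: 0% = Melanotan II alone and 100% = Melanotan II plus saturating MCL0020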
# Target sequence (P32245 whole entry, looked up): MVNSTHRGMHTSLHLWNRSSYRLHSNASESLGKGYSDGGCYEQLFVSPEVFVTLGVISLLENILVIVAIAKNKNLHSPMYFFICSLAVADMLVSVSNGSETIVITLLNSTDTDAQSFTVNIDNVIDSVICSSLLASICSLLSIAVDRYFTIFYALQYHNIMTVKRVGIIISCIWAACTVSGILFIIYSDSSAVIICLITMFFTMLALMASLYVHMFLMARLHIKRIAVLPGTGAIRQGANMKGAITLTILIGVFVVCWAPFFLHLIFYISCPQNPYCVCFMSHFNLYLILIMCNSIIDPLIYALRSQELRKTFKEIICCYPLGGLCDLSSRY
#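 System: U2OS cells stably expressing human melanocortin 4 receptor (MC4R). Reagent: Melanotan II challenge after compound preincubation. Doses: 6.5 µM. Times: 30-min compound, 1-h challenge, 1-h detection, room temperature. Measured by: TR-FRET with Eu-cAMP and labeled anti-cAMP, 671 nm. Replicates: singlicate.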
# MC4R barr agon: agonists of human melanocortin 4 receptor (MC4R) beta-arrestin. P32245. U2OS MC4R beta-arrestin complementation, luminescence; percent of melanotan II response, DMSO zero. activation, % at 8.9 µM. 0.98% of 360,000 active. AID 540308;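 active = activation above a per-plate cutoff, the mean activation of sample wells on that plate plus 3 SD, cut at about 8% in these data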
# SMARCA2 act conf: SMARCA2 activation, confirmation screen | shares compounds with SMARCA2 act | MG213 cells, MMTV-luciferase with dexamethasone, luminescence, overnight; MG213 cells expressing E1A, Rb sequestered; DMSO wells 0%, reference activator 100% | activation, % at 9.1 µM | 30% of 3,500 active | AID 652260;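 active = activation above its plate's cutoff, the mean activation of tested wells plus 3 SD, cut at about 7.9% in these data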
# VP16 Luc act: activates GAL4-VP16 luciferase, flagging SMARCA2 activator hits | 41% of 3,500 active | HEK293 GAL4-VP16 pG5luc reporter, luciferase luminescence; scaled: DMSO wells 0%, SAHA wells 100% | activation, % at 9.1 µM | AID 686939 | shares compounds with SMARCA2 act;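 active = activation above the solvent-only control well mean plus 3 SD, averaged across control plates, cut at about 5.2% in these data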
# Starred values were filed as active, the others as inactive; x = not tested or not shown. A selection: hits, their analogues and other compounds. The true share with any hit is near 2.1%.
SMILES,CFTR F508del cor,SMARCA2 act,MC4R antag cAMP,MC4R barr agon,SMARCA2 act conf,VP16 Luc act
Cn1c(SCCc2ccccc2)nnc1-c1ccco1,x,9.4*,x,x,6,5
Cn1c(CCC(=O)O)nc2cc(S(=O)(=O)N3CCCCC3)ccc21,0,11*,-2,-1,0,0
CC(=O)N/N=C/c1cc([N+](=O)[O-])ccc1OCCOc1ccccc1,x,5,7,0,x,x
Cc1ccc(-c2nnc(-c3cccs3)o2)cc1,-1,10.0*,2,1,8.2*,9.2*
Cc1ccc(NC(=O)C2CCN(S(=O)(=O)c3ccc(C(C)(C)C)cc3)CC2)cc1S(=O)(=O)N1CCOCC1,0,8.4*,9,1,-7,0
C[C@@H]1CN([C@@H](C)CO)C(=O)Cc2cc(NC(=O)CCC(F)(F)F)ccc2O[C@H]1CN(C)C(=O)Nc1ccc2c(c1)OCO2,-3,x,x,x,x,x
Cc1ccc(-c2cn(-c3ccccc3)c(SCC(N)=O)n2)cc1C,x,9.8*,6,-3,3,6.6*
C[C@@H]1CN([C@H](C)CO)C(=O)Cc2cc(NC(=O)NC3CCCCC3)ccc2O[C@H]1CN(C)CC1CC1,-3,x,x,x,x,x
CC(=O)Nc1cccc(NC(=O)CSc2ccc(C(F)(F)F)cc2[N+](=O)[O-])c1,x,-2,3,-1,x,x
CO[C@H]1CN(C)C(=O)c2cc(NS(C)(=O)=O)ccc2OC[C@H](C)N(CC2CC2)C[C@@H]1C,-1,x,x,x,x,x
O=C1NC(=Nc2cccnc2)S/C1=C/c1ccc(F)cc1,14*,8.4*,-3,0,5,1
C/C(=N\Nc1ccccn1)c1cccs1,-2,10.0*,4,0,11*,6.4*
COc1ccc(N(C)S(=O)(=O)c2cccc(C(=O)NC3CCCC3)c2)cc1,4,-2,2,-2,x,x
C[C@H]1CCCCO[C@H](CN(C)C(=O)Nc2ccc3c(c2)OCO3)[C@@H](C)CN([C@@H](C)CO)C(=O)c2cc(NS(=O)(=O)c3ccccc3)ccc2O1,-1,x,x,x,x,x
O=C(C[C@@H]1C[C@@H]2c3cc(NS(=O)(=O)c4ccc(F)cc4)ccc3O[C@@H]2[C@H](CO)O1)NCc1cccc(F)c1,1,x,x,x,x,x
CC(C)CCn1c(Sc2nc3ccccc3o2)nc2c1c(=O)[nH]c(=O)n2C,x,8.1*,4,-1,2,5
C[C@@H]1CN([C@H](C)CO)C(=O)c2cc(NC(=O)c3ccccc3)ccc2O[C@@H](C)CCCCO[C@@H]1CN(C)C(=O)c1ccncc1,3,x,x,x,x,x
Cc1[nH]c2ccc(C(=O)N3CCCCC3)cc2c1C,-1,11*,16,-2,5,9.4*
CC(=O)N/C(N)=N/c1nc2cc(C)ccc2o1,1,8.9*,12,0,6,9.6*
Cc1cc(NC(=S)Nc2ccc(C)c(Cl)c2)n[nH]1,-2,8.3*,3,-2,10*,6.9*
O=C(O)c1ccc(/C=C/c2ccc3cccc(O)c3n2)cc1,-3,8.0*,4,0,16*,6.2*
C[C@@H]1CN([C@@H](C)CO)C(=O)c2cc(C3=CCCC3)cnc2O[C@H]1CN(C)C(=O)C1CCC1,0,x,x,x,x,x
COc1ccc2cc(C(=O)NCc3ccco3)c(=Nc3ccc(C(=O)O)cc3)oc2c1,x,5,9,-3,x,x
O=C(NCCCc1ccccc1)Nc1ccccc1,x,13*,10,0,7,2
CCOC(=O)C(=NO)C1=CSC2=NNC(C)(C)N12,-1,9.2*,-37,-4,-1,1
SMILES,CFTR F508del cor,SMARCA2 act,MC4R antag cAMP,MC4R barr agon,SMARCA2 act conf,VP16 Luc act
O=C(Oc1ccccc1/C=C\C(=O)c1cc2ccccc2o1)c1ccccc1,x,8.7*,3,-1,2,9.6*
Cc1cccc(OCCn2c(=O)n(C)c3ccccc32)c1,1,8.9*,4,0,19*,12*
COc1ccc(C2=CC(=O)C[C@H](c3ccc(OC)cc3)C2)cc1,2,1,-6,0,x,x
O=C(CN(c1cccc([N+](=O)[O-])c1)S(=O)(=O)c1ccccc1)N(Cc1ccccc1)Cc1ccccc1,x,9.9*,14,-1,-3,-1
CCN1/C(=C\C=C(C(C)=O)C(C)=O)Sc2ccccc21,-5,0,-14,-1,x,x
Cc1ccc(-c2nc(-c3cccnc3)no2)c(C)c1,x,9.2*,-4,4,19*,13*
C[C@H](CO)N1C[C@H](C)[C@H](CN(C)C(=O)Nc2ccc3c(c2)OCO3)OCCCC[C@H](C)Oc2ccc(NC(=O)Nc3ccc(C(F)(F)F)cc3)cc2C1=O,5,x,x,x,x,x
O=C(NCCc1ccc(Cl)cc1)c1ccc2nccnc2c1,1,9.4*,-11,0,9.6*,9.9*
Cc1cccc(OCCN2C(=O)c3ccccc3C2=O)c1,-1,9.6*,14,2,4,5
O=C1N/C(=N\N=C\c2ccco2)SC1Cc1ccccc1[N+](=O)[O-] (configuration not stated),-4,0,-2,1,x,x
O=C(c1cnn2cccnc12)N1CCN(c2ccccc2)CC1,x,13*,7,-3,2,2
Cc1ccc(S(=O)(=O)N2C[C@H]3[C@H]4C(=O)N(C)C(=O)[C@H]4CC(=O)[C@H]3[C@@H]2c2ccccc2Cl)cc1,-3,0,x,x,x,x
COc1c(F)c(F)c(C(=O)Nc2ccccc2N2CCN(C(=O)C(C)C)CC2)c(F)c1F,x,8.0*,-1,-2,-4,-1
Cc1cccc(OCCn2c(=O)sc3ccccc32)c1,x,9.0*,-10,1,11*,10.0*
CC(C)NC(=O)N[C@@H]1CC[C@@H](CCNC(=O)C2CCCC2)O[C@H]1CO,4,x,x,x,x,x
COc1ccccc1NC(=O)N[C@H]1CC[C@H](CCNC(=O)c2ccc3c(c2)OCO3)O[C@@H]1CO,-1,x,x,x,x,x
Nc1ccnc(Oc2ccc(F)cc2)c1,x,18*,-5,-2,-2,4
CCOC(=O)C1=C(O)/C(=C/c2ccc(OCC(=O)O)c(OCC)c2)SC1=Nc1ccc(OC)cc1,x,-3,-5,-2,x,x
CSc1ncc(OCc2ccccc2)c(=O)[nH]1,x,10*,-3,-1,0,0
COc1ccc(N2CCN(C(=O)CN(C)S(=O)(=O)c3cnc[nH]3)CC2)cc1,x,10*,5,1,-3,0
O=C(NCc1ccncc1)c1ccc(OCc2ccccc2)cc1,3,-1,5,-2,x,x
CC(=O)Nc1ccc(Nc2nc(C)c([N+](=O)[O-])c(N(C)c3ccccc3)n2)cc1,-3,-6,2,-1,x,x
CO[C@@H]1CN(C)C(=O)c2ccc(NC(=O)C3CC3)cc2OC[C@@H](C)N(CC2CC2)C[C@H]1C,-4,x,x,x,x,x
COc1cc(/C=N/O)ccc1OCc1ccc(Cl)cc1,0,17*,x,x,12*,8.7*
Cc1ccc(S(=O)(=O)Nc2ccc3c(c2)C(=O)N([C@H](C)CO)C[C@@H](C)[C@@H](CN(C)C(=O)CCCN(C)C)OCCCC[C@H](C)O3)cc1,3,x,x,x,x,x
